# Published values gathered from unrelated publications.
# Target: 5-hydroxytryptamine receptor 2B (HTR2B, Homo sapiens, UniProt P41595)
SMILES,test,measurement,value
CCOC(=O)[C@@]12C[C@@H]1[C@@H](n1cnc3c(N[C@H](C4CCC4)C4CC4)nc(I)nc31)[C@H](O)[C@@H]2O,"calcium signal, antagonist",Kb,1.74 nM
Cc1cc(NC(=O)Nc2ccc3c(ccn3C)c2)sn1,"ligand displacement, radioligand",IC50,160 nM
CNC(=O)[C@@]12C[C@@H]1[C@@H](n1cnc3c(NCCc4ccccc4)nc(I)nc31)[C@H](O)[C@@H]2O,"cell-free assay, radioligand",Ki,117 nM
CCOCc1nc(O)c(-c2nnc(Cc3ccc(Cl)cn3)o2)c(O)c1-c1c(OC)cccc1OC,"ligand displacement, radioligand",IC50,> 30000 nM
CCCC[C@H](NC(=O)[C@H](C)c1c(C)[nH]c2ccc(O)cc12)c1ncc(-c2cc3ccccc3nc2OC)[nH]1,ligand displacement,IC50,740 nM
Cc1ccc2cccc(N3CCN(CCCCOc4ccc5sc(C(C)C)nc5c4)CC3)c2n1,"cell-free assay, radioligand",Ki,43 nM
O=C1c2ccccc2CCN1CCCCN1CCN(c2cccc(Cl)c2Cl)CC1,"ligand displacement, radioligand",Ki,1.8 nM
CC(C)c1nc2cc(OCCCCN3CCN(c4cccc5c4OCCO5)CC3)ccc2s1,"cell-free assay, radioligand",Ki,32 nM
COCCN(CCOC)C(=O)[C@@]12C[C@@H]1[C@@H](n1cnc3c(NC(C4CC4)C4CC4)nc(Cl)nc31)[C@H](O)[C@@H]2O,"ligand displacement, radioligand",Ki,1230 nM
CCCCN1CCC(COC(=O)c2ccc(N)c(OCF)c2)CC1,"cell-free assay, radioligand",Ki,> 10000 nM
